The subject of one data set is HepG2. The data set can be described thus: Antiproliferative activity against human HepG2 cells after 24 hrs by MTS assay. The data set is classed as functional. The settings on record: HepG2, 24 h. The method, boiled down:
(§1)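 Cells plated (1×10^5 cells/mL) and treated about 24 h later with compounds in DMSO diluted in medium, 0.5 to 200 µM; viability read 24 h after treatment by MTS, absorbance 490 nm. GI50 from non-linear regression; mean ± SEM of three independent experiments. HCT116 and SW620 in McCoy's 5A, HepG2 in DMEM, all with 10% FBS, 37 °C, 5% CO2.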
(In general: Tetrazolium dyes change colour on reduction, which living cells bring about.)

Data set [1] concerns HCT-116. The data set can be described thus: Antiproliferative activity against human HCT116 cells expressing p53 after 24 hrs by MTS assay. The settings on record: HCT-116, 24 h. The data set is classed as functional. The method, boiled down: as §1
For the next data set, the system named is SW-620. The data set can be described thus: Antiproliferative activity against human SW620 cells expressing p53 mutant after 24 hrs by MTS assay. The format is functional. As to conditions: SW-620, 24 h. The method, boiled down: as §1
The test system of data set [2] is HCT-116. As to the kind of experiment: Antiproliferative activity against p53-deficient human HCT116 cells after 24 hrs by MTS assay. The data set is classed as functional. As to conditions: HCT-116, 24 h. The method, boiled down:
as §1

In data set [3] the target is T1, Tumour suppressor p53/oncoprotein Mdm2 (Homo sapiens) (UniProt P04637+Q00987). The data set can be described thus: Inhibition of p53-MDM2 (unknown origin) interaction expressed in p53-deficient human HCT116 cells at 10 to 50 uM after 24 hrs by BiFC-based FACS flow cytometric analysis. The format is cell-based. The settings on record: HCT-116. The method, boiled down: (§2)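 HCT116 p53-/- cells co-transfected with V1-p53/MDM2-V2 BiFC plasmids (1 µg each, Lipofectamine 2000). Medium replaced 4–6 h post-transfection and compounds in DMSO added. Cells harvested at 24 h with accutase, resuspended in PBS, and complementation fluorescence measured by flow cytometry; n = 3.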
T1 sequence (P04637 whole entry, looked up): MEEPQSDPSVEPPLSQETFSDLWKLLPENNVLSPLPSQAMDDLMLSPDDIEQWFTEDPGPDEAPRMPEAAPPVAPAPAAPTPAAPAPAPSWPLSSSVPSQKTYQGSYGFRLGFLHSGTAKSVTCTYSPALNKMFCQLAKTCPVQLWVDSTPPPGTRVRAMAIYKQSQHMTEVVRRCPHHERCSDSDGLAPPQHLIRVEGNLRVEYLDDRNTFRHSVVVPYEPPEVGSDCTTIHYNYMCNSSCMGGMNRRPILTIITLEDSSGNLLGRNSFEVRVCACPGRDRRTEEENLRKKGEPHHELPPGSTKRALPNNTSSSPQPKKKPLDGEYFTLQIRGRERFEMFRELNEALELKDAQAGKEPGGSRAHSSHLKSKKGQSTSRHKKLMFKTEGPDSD
T1 sequence (Q00987 whole entry, looked up): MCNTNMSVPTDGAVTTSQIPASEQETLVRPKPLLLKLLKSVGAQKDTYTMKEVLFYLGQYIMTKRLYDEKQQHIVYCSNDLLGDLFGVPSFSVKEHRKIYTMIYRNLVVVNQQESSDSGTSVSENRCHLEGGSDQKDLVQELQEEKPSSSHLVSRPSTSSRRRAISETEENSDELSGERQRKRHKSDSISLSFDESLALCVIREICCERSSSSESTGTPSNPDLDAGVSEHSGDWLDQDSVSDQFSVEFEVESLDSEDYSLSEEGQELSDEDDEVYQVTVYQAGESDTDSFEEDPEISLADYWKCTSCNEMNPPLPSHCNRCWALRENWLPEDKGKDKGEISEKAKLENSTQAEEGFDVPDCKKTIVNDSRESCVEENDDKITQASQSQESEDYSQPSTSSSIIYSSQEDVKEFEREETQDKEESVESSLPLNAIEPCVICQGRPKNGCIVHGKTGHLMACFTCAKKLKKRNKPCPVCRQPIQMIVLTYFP
(A flow cytometer gives signals particle by particle.)

Data set [4] concerns HCT-116. The data set can be described thus: Induction of apoptosis in p53-deficient human HCT116 cells assessed as caspase 3 activation after 24 hrs by Western blotting analysis. The format is functional, cell-based. As to conditions: in the assay text read “p53 wild-type” for “p53-deficient”. Put shortly: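 HCT116 p53-/- cells seeded at 3×10^5 cells/mL and exposed to vehicle or compound at 25 and 50 µM for 24 h. Whole-cell extracts (60–80 µg) run on 8% and 14% SDS-PAGE and immunoblotted for caspase-3 or PARP-1/2. Bands quantified by densitometry and normalized to β-actin; three independent experiments.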

The target of data set [5] is T1, Tumour suppressor p53/oncoprotein Mdm2 (Homo sapiens). The data set can be described thus: Inhibition of p53-MDM2 (unknown origin) interaction expressed in p53-deficient human HCT116 cells at 25 to 50 uM after 24 hrs by BiFC-based FACS flow cytometric analysis. The data set is classed as cell-based. The settings on record: HCT-116. Put shortly:
as §2

Data set [6] has as its system HCT-116. As to the kind of experiment: Induction of apoptosis in p53-deficient human HCT116 cells assessed as increase in PARP cleavage after 24 hrs by Western blotting analysis. The data set is classed as functional, cell-based. As to conditions: in the assay text read “p53 wild-type” for “p53-deficient”. (Immunoblotting shows a protein as a band on a membrane.)
For the next data set, the system named is Plasma. The data set can be described thus: Metabolic stability in human plasma up to 72 hrs by HPLC analysis. The format is ADME, cell-free.
The nature of data set [7]: Chemical stability in phosphate buffer at pH 7.4 up to 72 hrs by HPLC analysis. The format is physicochemical. The settings on record: pH 7.4, 72 h. The method, boiled down: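 12.5 µL of 10^-2 M DMSO stock added to 2.5 mL potassium phosphate buffer (pH 7.4, 0.5 M) at 37 °C; aliquots taken at intervals into acetonitrile and analysed by RP-18 HPLC (acetonitrile/water 70:30, 1 mL/min, UV 260 nm, 25 °C) over 72 h.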

A short description of data set [8]: Half life in Sprague-Dawley rat liver microsomes by HPLC analysis in presence of NADPH-regenerating system. The format is ADME. The method, boiled down:
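Male Sprague–Dawley pooled liver microsomes in potassium phosphate pH 7.4 with NADPH regenerating system, preincubated 5 min at 37 °C. Reaction started with 4 µL of 10^-3 M DMSO stock. Aliquots quenched in acetonitrile, centrifuged, and supernatant analysed by RP-18 HPLC at 260 nm for half-life.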

One may read the GI50 as the concentration that inhibits growth by half. Higher therefore signals lower sensitivity of the cells. Usually half-life stands for the time in which the quantity being followed falls by half.

Calls of active or inactive are those of the source. The rule behind the calls is not given here.

The compound `COc1ccc([C@@H]2C(c3ccccc3)=NO[C@@]23C(=O)N(C)c2ccccc23)cc1` (relative stereo) displayed a GI50 in the data set on HepG2 of over 100 µM.

Consider `COc1ccccc1C1=NO[C@@]2(C(=O)Nc3cc(Cl)ccc32)[C@@H]1c1ccccc1` (relative stereo), for which the GI50 worked out at 30.5 µM with HCT-116 [1], 35.7 µM in the data set on HepG2, 36.7 µM in the data set on SW-620 and 35.6 µM in the data set with HCT-116 [2].

With `O=C1Nc2ccccc2[C@]12ON=C(c1ccccc1)[C@H]2c1ccccc1` (relative stereo), the GI50 in the data set on HepG2 is over 100 µM.

In the case of `COc1ccc(C2=NO[C@@]3(C(=O)Nc4ccccc43)[C@@H]2c2ccc(OC)cc2)cc1` (relative stereo), in the data set on HepG2, the GI50 is over 100 µM.

On to `COc1ccc(C2=NO[C@@]3(C(=O)Nc4cc(Cl)ccc43)[C@@H]2c2ccc(OC)cc2)cc1` (relative stereo), for which the GI50 in the data set on HepG2 is over 100 µM.

`O=C1Nc2cc(Cl)ccc2[C@]12ON=C(c1ccccc1)[C@H]2c1ccccc1` (relative stereo): the GI50 was found to be 39.8 µM in the data set on HCT-116 [1], 37.1 µM with HepG2, 48.9 µM in the data set with SW-620 and 48.2 µM in the data set on HCT-116 [2]. Further, the inhibition result in data set [3] was “Active”.

`O=C1Nc2c(Cl)cccc2[C@]12ON=C(c1ccc([N+](=O)[O-])cc1)[C@H]2c1ccccc1` (relative stereo) showed a GI50 in the data set with HepG2 of 55.5 µM.

On to `O=C1Nc2cc(Br)ccc2[C@]12ON=C(c1ccccc1)[C@H]2c1ccccc1` (relative stereo), for which the GI50 in the data set on HCT-116 [1] was 35 µM; with HepG2, 32.8 µM; with SW-620 it was 39.6 µM; in the data set on HCT-116 [2], 40.6 µM.

In turn, `O=C1Nc2ccc([N+](=O)[O-])cc2[C@]12ON=C(c1ccccc1)[C@H]2c1ccccc1` (relative stereo) gave a GI50 in the data set with HepG2 of 83.6 µM.

Take `COc1ccc(C2=NO[C@@]3(C(=O)Nc4ccc([N+](=O)[O-])cc43)[C@@H]2c2ccccc2)cc1` (relative stereo): the GI50 in the data set on HepG2 was found to be 53.1 µM.

As for `COc1ccc(C2=NO[C@@]3(C(=O)Nc4ccccc43)[C@@H]2c2ccccc2)cc1` (relative stereo), the GI50 in the data set on HepG2 worked out at 77.8 µM.

Regarding `O=C1Nc2cc(Cl)ccc2[C@]12ON=C(c1ccc([N+](=O)[O-])cc1)[C@H]2c1ccccc1` (relative stereo), the 50% growth inhibitory concentration (GI50) with HCT-116 [1] is 32.4 µM; with HepG2 it was 33.8 µM; in the data set on SW-620 it was 33.5 µM; in the data set with HCT-116 [2] it was 39 µM.

For the compound `COc1ccc([C@@H]2C(c3ccccc3)=NO[C@@]23C(=O)Nc2ccccc23)cc1` (relative stereo), the GI50 in the data set with HepG2 is over 100 µM.

On to `Cc1ccc(C2=NO[C@@]3(C(=O)Nc4cc(Cl)ccc43)[C@@H]2c2ccccc2)cc1` (relative stereo), for which the GI50 was 26.6 µM in the data set on HCT-116 [1], 29.1 µM in the data set with HepG2, 31.6 µM in the data set on SW-620 and 30.6 µM in the data set on HCT-116 [2]. In addition, the Activity result with HCT-116 [4] and in the data set with HCT-116 [6] was “Dose-dependent effect” in each case. In addition, the inhibition result in data set [5] was “Active”.

Regarding `COc1ccc(C2=NO[C@@]3(C(=O)Nc4c(Cl)cccc43)[C@@H]2c2ccccc2)cc1` (relative stereo), halving of growth in the data set on HepG2 (GI50) required 55.8 µM.

Turning to `COc1ccc(C2=NO[C@@]3(C(=O)Nc4cc(Br)ccc43)[C@@H]2c2ccccc2)cc1` (relative stereo), the Stability result (with Plasma; in data set [7]) was “Stable” each time. Besides, the GI50 worked out at 33.4 µM in the data set with HCT-116 [1], 31.7 µM in the data set on HepG2, 40.4 µM with SW-620 and 39 µM in the data set with HCT-116 [2]. Also, the half-life in data set [8] is 3.62 h.

`O=C1Nc2ccccc2[C@]12ON=C(c1ccc([N+](=O)[O-])cc1)[C@H]2c1ccccc1` (relative stereo) showed a concentration for 50% growth inhibition (GI50) in the data set with HepG2 of 52.1 µM.

As for `COc1ccc(C2=N[C@@H](c3ccc(Cl)cc3)[C@@H](c3ccc(Cl)cc3)N2C(=O)N2CCNC(=O)C2)c(OC(C)C)c1` [NUTLIN-3], the GI50 in the data set on HepG2 was determined as 51.3 µM; in the data set on HCT-116 [2], 52.3 µM.

As for `COc1ccc(C2=NO[C@@]3(C(=O)Nc4cc(Cl)ccc43)[C@@H]2c2ccccc2)cc1` (relative stereo), the Stability entry (with Plasma; in [7]) was “Stable” in each case. Further, the GI50 in the data set on HCT-116 [1] is 34.7 µM; in the data set with HepG2, 38.1 µM; with SW-620 it was 53.2 µM; with HCT-116 [2], 40.1 µM. Also, the Activity result in the data set on HCT-116 [4] and in the data set with HCT-116 [6] was “Dose-dependent effect” throughout. Moreover, the half-life in data set [8] is 3.15 h. Moreover, in data set [5], the inhibition entry is “Active”.

These data come from ChEMBL document CHEMBL3098112, “Synthesis and evaluation of spiroisoxazoline oxindoles as anticancer agents” (Bioorg Med Chem, 2014).
